Measured values from ChEMBL document CHEMBL1255289, “In vitro antifungal activities of isavuconazole (BAL4815), voriconazole, and fluconazole against 1,007 isolates of zygomycete, Candida, Aspergillus, Fusarium, and Scedosporium species” (2008).
In brackets after ≈: the same amount, converted by molar mass.

Legend:
Type in all cases: functional
[1] = system: Candida parapsilosis; assay: Antifungal activity against Candida parapsilosis isolates after 48 hrs by CLSI M27-A2 procedure based assay; conditions: Lodderomyces parapsilosis, 48 h
Summary of the method: (§1)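 Candida isolates tested by CLSI M27-A2 broth microdilution at final 0.015–16 µg/ml, or 0.125–128 µg/ml for the comparator azole. Incubation was at 35°C with a visual read at 48 h. MIC-2 was the lowest concentration giving a prominent turbidity drop, about 50% growth inhibition.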

[2] = system: Candida albicans; assay: Antifungal activity against Candida albicans isolates after 48 hrs by CLSI M27-A2 procedure based assay; conditions: Candida albicans, 48 h; summary of the method: as §1
[3] = system: Nakaseomyces glabratus; assay: Antifungal activity against Candida glabrata isolates after 48 hrs by CLSI M27-A2 procedure based assay; conditions: Nakaseomyces glabratus, 48 h; summary of the method: as §1
[4] = system: Candida tropicalis; assay: Antifungal activity against Candida tropicalis isolates after 48 hrs by CLSI M27-A2 procedure based assay; conditions: Candida tropicalis, 48 h; summary of the method: as §1
[5] = system: Candida; assay: Antifungal activity against Candida sp. isolates after 48 hrs by CLSI M27-A2 procedure based assay
Summary of the method: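 Candida isolates were stored at –70°C as yeast suspensions and subcultured on potato dextrose or Sabouraud agar before use. Broth microdilution used DMSO drug stocks, with final well concentrations of 0.015–16 or 0.125–128 µg/ml depending on the azole. Plates were incubated at 35°C and read macroscopically at 48 h. MIC-2 was the lowest concentration giving a prominent turbidity decrease (~50% growth inhibition).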

[6] = system: Pichia kudriavzevii; assay: Antifungal activity against Candida krusei isolates after 48 hrs by CLSI M27-A2 procedure based assay; summary of the method: as §1

## OC(Cn1cncn1)(Cn1cncn1)c1ccc(F)cc1F [FLUCONAZOLE]
[1]
  MIC50: 0.5 µg/mL (≈ 1.63 µM)
  MIC90: 1 µg/mL (≈ 3.27 µM)
[2]
  MIC50: 0.25 µg/mL (≈ 0.816 µM)
  MIC90: 16 µg/mL (≈ 52.2 µM)
[3]
  MIC50: 16 µg/mL (≈ 52.2 µM)
  MIC90: 32 µg/mL (≈ 104 µM)
[4]
  MIC: 0.25 µg/mL (≈ 0.816 µM)
  MIC50: 0.25 µg/mL (≈ 0.816 µM)
  MIC90: 2 µg/mL (≈ 6.53 µM)
[5]
  MIC: 0.25 µg/mL (≈ 0.816 µM)
[6]
  MIC: 16 µg/mL (≈ 52.2 µM)
